Bioassay records: PubChem, several laboratories
Most compounds without a hit are left out; they make up all but 3.5% or so of the library.
FLuc inhib CS – counter-screen for luciferase assay inhibitors: firefly luciferase inhibition; P08659; ATPLite firefly luciferase biochemical luminescence, 10 min; inhibition, % at 10 µM; actives 1.5% (n = 200,000); AID 1006;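 active means inhibition above about 50% when tested at 10 µM, limit read from the data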
Target sequence (P08659 whole entry, looked up): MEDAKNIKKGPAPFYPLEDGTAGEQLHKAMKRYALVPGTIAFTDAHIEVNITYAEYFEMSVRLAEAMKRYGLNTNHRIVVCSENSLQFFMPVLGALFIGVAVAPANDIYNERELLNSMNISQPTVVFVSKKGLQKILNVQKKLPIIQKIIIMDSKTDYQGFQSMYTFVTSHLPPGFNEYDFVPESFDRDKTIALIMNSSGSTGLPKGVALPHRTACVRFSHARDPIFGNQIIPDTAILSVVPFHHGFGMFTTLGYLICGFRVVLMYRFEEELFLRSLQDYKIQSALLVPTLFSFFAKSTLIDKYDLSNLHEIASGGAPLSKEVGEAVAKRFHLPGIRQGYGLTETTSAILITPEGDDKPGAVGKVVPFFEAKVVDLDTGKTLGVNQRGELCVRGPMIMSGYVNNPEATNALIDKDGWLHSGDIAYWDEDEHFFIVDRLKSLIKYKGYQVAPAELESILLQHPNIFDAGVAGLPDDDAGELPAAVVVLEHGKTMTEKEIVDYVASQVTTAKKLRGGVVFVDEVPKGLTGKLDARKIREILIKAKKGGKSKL
FLuc act counter – firefly luciferase counter-screen for stimulation assays; P08659; ATPlite luciferase biochemical, luminescence, 10 min; 0 = ATP-free wells, 1 = DMSO control; activation factor at 10 µM; 200,000 tested, under 10 active; AID 1027;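 active means luciferase activation factor, scaled between plate controls, of at least 2 with compound at 10 µM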
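assay system = Luciferase/luciferin detection reagent, cell-free biochemical luciferase assay | also added = ATP substrate | times = 10 min post-reagent at room temperature | measured by = luminescence from luciferase reaction | measure = luciferase activation, seen as luminescence increase over controls | benchmarks = low control with PBS replacing ATP, high control enzyme plus ATP without compound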
Pf gametocyte – kills late stage P. falciparum gametocytes; P. falciparum stage V gametocytes, ATP luminescence, 24 h; inhibition, % at 10.9 µM; actives 0.065% (n = 150,000); AID 743093;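 active means inhibition above the mean plus 3 SD of compounds within the control limits, set per campaign, cut at about 38% in these data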
APP 5'UTR act – activates APP 5'UTR luciferase reporter; SH-SY5Y APP 5'UTR luciferase reporter, luminescence; zero percent = DMSO vehicle wells; activation, % at 2 µM; actives 1% (n = 190,000);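 active means activation above a set limit, based on mean plus 3 SD of controls, cut at about 140% in these data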
STAT1 activator – STAT1 signaling activation; NIH 3T3 STAT1-luciferase reporter, IFN-gamma, luminescence; 100% = IFN-gamma alone, no compound; activation (% of control), % at 5.5 µM; actives 2.6% (n = 200,000); AID 932;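 active means activation above the screen-wide mean activation plus 3 SD, cut at about 130% in these data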
NF-kB expr up – NF-kB expression increase, human neuronal cells | actives 1.6% (n = 190,000) | NF-kB reporter expression; hits give high values | fold change at 12.5 µM | AID 1239; in the data active means fold change above about 3.3
Numbers stand for hits; i = inactive; nt = not tested or not shown.

SMILES | FLuc inhib CS | FLuc act counter | Pf gametocyte | APP 5'UTR act | STAT1 activator | NF-kB expr up
Cc1cc(C(=O)OCC(N)=O)c(C)n1-c1ccccc1 | i | i | i | i | i | i
Cc1cc2nc(-c3cccnc3SCC(=O)NCc3ccco3)[nH]c2cc1C | nt | nt | nt | i | i | 5.3
O=C(NCCc1ccc([N+](=O)[O-])cc1)c1ccccc1 | nt | nt | i | nt | nt | nt
COc1ccc2cc(C(N)=O)c(=Nc3ccc(C)cc3)oc2c1 | i | i | i | i | 138.2 | i
Cc1ccccc1OCc1nnc2c3cnn(C)c3ncn12 | i | i | i | i | 139 | i
CCOc1ccc2oc(=O)cc(C)c2c1 | i | i | i | i | 133 | i
CCOc1ccc(-n2c(SCc3ccc([N+](=O)[O-])cc3)nnc2-c2ccc(OC)cc2)cc1 | i | i | nt | i | i | i
CCC1=C(OC(=O)N(CC)CC)N2C(=O)OC(=NCC(=O)OC)[C@]2(C)[C@H]2C1=CC[C@H]1C(=O)NC(=O)[C@H]12 | nt | nt | i | nt | nt | nt
O=[N+]([O-])c1cccn2cc(-c3ccc(Br)cc3)nc12 | i | i | i | i | 140.0 | nt
O=c1cc(-c2ccccc2Cl)oc2cc(O)cc(O)c12 | i | i | i | i | i | i
COc1ccccc1NC(=O)CN1CCN(CC(=O)Nc2cc(NC(C)=O)ccc2OC)CC1 | i | i | i | i | i | i
c1ccc(-c2ccc(-c3csnn3)cc2)cc1 | i | i | i | i | 132 | i
COC(=O)c1ccc(/C=N/Nc2nc3ccccc3[nH]2)cc1 | i | i | i | i | 138 | i
OC1(c2cccc(C(F)(F)F)c2)CCN(c2ccc(-c3ccccc3)nn2)CC1 | i | i | nt | i | 141 | i
NC(=O)COC(=O)c1ccccc1Oc1ccccc1 | i | i | i | i | i | i
O=C(Nc1ccc2c(c1)CCC2)c1cnccn1 | i | i | i | i | 143 | i
Cc1ccc(NC(=O)c2ccc(CSc3nnc(C)s3)cc2)cc1 | 56 | i | nt | i | i | 3.9
CCSc1nnc(NC(=O)/C=C/c2ccc3c(c2)OCO3)s1 | i | i | nt | i | i | i
NS(=O)(=O)c1ccc(NC(=S)Nc2ccn(Cc3cccc4ccccc34)n2)cc1 | i | i | i | i | i | i
O=C(O)CCCNC(=O)Nc1ccccc1 | i | i | i | i | i | 13
COc1ccccc1C(=O)NNC(=O)c1cccc(F)c1 | i | i | i | i | 146 | i
CCN(CC)S(=O)(=O)c1ccc(NC(=S)NC(=O)CC(C)C)cc1 | i | i | i | i | i | i
Cc1ccccc1/C(N)=N/OC(=O)c1cccs1 | 68.8 | i | nt | i | i | i
c1ccc(-c2nc(-c3ccncc3)no2)cc1 | i | i | i | i | 138 | i
COc1ccccc1NC1=Nc2cccc3cccc1c23 | nt | nt | i | nt | nt | nt
SMILES | FLuc inhib CS | FLuc act counter | Pf gametocyte | APP 5'UTR act | STAT1 activator | NF-kB expr up
Cc1nc(SCC(=O)Nc2nc3ccccc3s2)c(C#N)c(C)c1C | i | i | i | i | i | i
Cc1nc(N/N=C\c2ccc3c(c2)OCO3)sc1C | nt | nt | i | nt | nt | nt
CCC(=O)Oc1ccc(C(=O)Nc2ccc([N+](=O)[O-])cc2)cc1 | i | i | i | i | 134 | i
CN1OC(COC(=O)c2ccccc2)CC1c1ccccc1 (centres undefined) | i | i | nt | i | 129.9 | i
S=c1[nH]nc(-c2cccc(Cl)c2)n1/N=C/c1ccc(-c2ccccc2Br)o1 | nt | nt | i | nt | nt | nt
Cc1cccc(CN2C(=O)[C@H]3Cc4c([nH]c5ccccc45)C(C)(C)N3C2=O)c1 | nt | nt | i | nt | nt | nt
Nc1ccc2oc(C3CCCCC3)nc2c1 | i | i | i | i | 132 | i
COC(=O)CSc1ccc(S(=O)(=O)N2CCC(C)CC2)cc1[N+](=O)[O-] | i | i | nt | i | i | i
c1ccc(-c2nc3ccccc3[nH]2)nc1 | i | i | i | i | 136.7 | i
Nc1cc(Cl)ccc1C(=O)OCC(=O)N1CCOCC1 | nt | nt | i | nt | nt | nt
COc1ccc(C2=NOC(C(=O)Nc3cccnc3)C2)cc1 (centres undefined) | i | i | nt | i | i | i
COc1ccc(-n2c(C)cc(C(=O)CN3C(=O)c4ccccc4C3=O)c2C)cc1 | i | i | i | i | 134.2 | i
CCN=C1NN=C(c2cc(C)n(Cc3ccco3)c2C)CS1 | 91 | i | i | i | i | i
C(=N\NC1=Nc2cccc3cccc1c23)/c1ccccn1 | 66 | i | i | i | 182 | 6.2
c1ccc(CCNc2ncnc3c2cnn3-c2ccccc2)cc1 | i | i | nt | i | 140 | 6.5
Cc1nn(-c2ccccc2)c(C)c1-c1cc(C(=O)N/N=C/c2cccnc2)[nH]n1 | i | i | i | i | i | i
c1cnc(SCCCOc2ccc3ccccc3c2)nc1 | i | i | nt | i | i | i
O=C(NCc1ccccc1F)c1ccc2c(c1)OCO2 | i | i | nt | i | i | i
COc1ncnc2c1oc1ccccc12 | i | i | i | i | 146 | 3.3
CCC(=O)Nc1cccc(-c2cn3cccc(C)c3n2)c1 | nt | nt | i | nt | nt | nt
Cc1ccc(C(=O)Nc2nnc(C)s2)cc1 | 58 | i | i | i | i | i
Cc1nnc(NC(=O)c2ccc(S(=O)(=O)N3CCc4ccccc4C3)cc2)o1 | i | i | 49.4 | i | i | i
O=C(COC(=O)c1ccc[nH]c1=O)NC1CCCc2ccccc21 (centres undefined) | nt | nt | i | nt | nt | nt
CC1CCc2c(sc(N)c2C(=O)OC(C)C)C1 (centres undefined) | i | i | nt | i | i | i
O=C(Nc1ccc([N+](=O)[O-])cc1)c1ccccc1F | i | i | i | i | 138 | i
SMILES | FLuc inhib CS | FLuc act counter | Pf gametocyte | APP 5'UTR act | STAT1 activator | NF-kB expr up
CCC(=O)NCCCc1nc(-c2ccccc2)no1 | nt | nt | i | nt | nt | nt
Cc1cccc(/C(N)=N/OC(=O)Cc2ccccc2)c1 | i | i | i | i | 147 | i
Cc1cccc(NC(=S)N=Nc2c(O)n(CN3CCOCC3)c3ccccc23)c1C | i | i | i | i | i | i
Clc1ccc(OCCSc2ncccn2)cc1 | i | i | nt | i | 131 | i
COCc1ccccc1C1=CC(=O)C[C@H](c2ccc(OC)cc2)C1 | nt | nt | i | nt | nt | nt
O=[N+]([O-])c1ccccc1NCCOc1ccccc1 | i | i | i | i | 129 | i
O=S(=O)([N-]c1nc2ccccc2nc1-[n+]1ccc(-c2ccncc2)cc1)c1ccccc1 | i | i | i | i | 129.1 | i
Cc1ccc(/C=N/NC(=O)Nc2ccccc2)o1 | i | i | i | i | 148 | i
Cc1cccn2cc(-c3ccc(Cl)cc3)nc12 | 63.2 | i | i | 254.4 | i | 9.6
O=C(NCc1ccccc1)c1cccc(COc2cc(Cl)ccc2Cl)c1 | i | i | i | i | 135 | i
O=C(NC12CC3CC(CC(C3)C1)C2)c1cccnc1Cl | nt | nt | i | nt | nt | nt
Nc1nc(-c2nc3ccccc3[nH]2)cs1 | 63.3 | i | nt | 139.7 | 140.0 | 4.29
COCCCN(C(=O)c1ccccc1F)c1nc(-c2ccc(OC)cc2)cs1 | nt | nt | i | nt | nt | nt
Brc1ccc(CSc2nnc3ccccn23)cc1 | i | i | i | i | i | i
CC1=CN2C(=N)/C(=C/c3ccc(Sc4ccc(C)cc4)o3)C(=O)N=C2S1 | i | i | i | i | i | i
